One may read the IC50 as the concentration at which inhibition is half-maximal.

For experiment [1], the system named is CCRF-CEM/ara-C. Put plainly: Cytotoxicity against CCRF-CEM/ara-C human leukemic lymphoblastoid cell lines. The class given is functional, cell-based. Put shortly: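 Ara-C-resistant subline of CCRF-CEM human leukemic lymphoblasts, deficient in deoxycytidine kinase activity. Growth inhibition measured in culture.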
The subject of experiment [2] is CCRF-CEM. Put plainly: Cytotoxicity against CCRF-CEM human leukemic lymphoblastoid cell lines. The class given is functional, cell-based.
Experiment [3] relates to L1210. Put plainly: Antileukemic activity against L1210 leukemia cells in female B6D2F1/J mice at 156 mg/kg dose (post inoculation life span, days). In kind it is functional, Mus musculus. Put shortly:
(§1)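 Female B6D2F1/J mice (about 20 g) inoculated ip on day 0 with ascites fluid containing 10^6 L1210 cells. Starting 24 h later, hydrochloride salt given ip daily for 7 consecutive days in water (neutralized with 1 N NaOH when necessary), 0.01 mL/g body weight. Five mice per dose. Life span reported as mean ± 1 SD. Increased life span calculated as (T/C - 1) × 100 against untreated controls.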

Experiment [4] relates to L1210. As to the kind of experiment: Antileukemic activity against L1210 leukemia cells in female B6D2F1/J mice at 208 mg/kg dose (post inoculation life span, days). The class given is functional, Mus musculus. Put shortly: as §1
The subject of experiment [5] is L1210. Put plainly: Antileukemic activity against L1210 leukemia cells in female B6D2F1/J mice at 34 mg/kg dose (post inoculation life span, days). In kind it is functional, Mus musculus. Put shortly: as §1
The test system of experiment [6] is L1210. Put plainly: Antileukemic activity against L1210 leukemia cells in female B6D2F1/J mice at 93 mg/kg dose (post inoculation life span, days). The class given is functional, Mus musculus. Put shortly:
as §1

Experiment [7] deals with L1210. As to the kind of experiment: Antileukemic activity against L1210 leukemia cells in female B6D2F1/J mice at 34 mg/kg dose(Mean increased life span, calculated as (T/C-1)X100). The class given is functional, Mus musculus. Put shortly: as §1
For experiment [8], the system named is MOLT-4. As to the kind of experiment: Cytotoxicity against MOLT-4 human leukemic lymphoblastoid cell lines. In kind it is functional, cell-based.
Experiment [9] deals with L1210. As to the kind of experiment: Antileukemic activity against L1210 leukemia cells in female B6D2F1/J mice at 156 mg/kg dose(Mean increased life span, calculated as (T/C-1)X100). The class given is functional, Mus musculus. Put shortly:
as §1

Experiment [10] relates to L1210. As to the kind of experiment: Antileukemic activity against L1210 leukemia cells in female B6D2F1/J mice at 56 mg/kg dose(Mean increased life span, calculated as (T/C-1)[…]). The class given is functional, Mus musculus. Put shortly: as §1
For experiment [11], the system named is L1210. Put plainly: Antileukemic activity against L1210 leukemia cells in female B6D2F1/J mice at 93 mg/kg dose(Mean increased life span, calculated as (T/C-1)X100). In kind it is functional, Mus musculus. Put shortly:
as §1

Experiment [12] deals with RPMI 6410. As to the kind of experiment: Cytotoxicity against RPMI-6410 human leukemic lymphoblastoid cell lines. The class given is functional, cell-based.
The subject of experiment [13] is L1210. As to the kind of experiment: Antileukemic activity against L1210 leukemia cells in female B6D2F1/J mice at 208 mg/kg dose(Mean increased life span, calculated as […]. In kind it is functional, Mus musculus. Put shortly:
as §1

The subject of experiment [14] is L1210. Put plainly: Antileukemic activity against L1210 leukemia cells in female B6D2F1/J mice at 56 mg/kg dose (post inoculation life span, days). In kind it is functional, Mus musculus. Put shortly: as §1
The subject of experiment [15] is L1210. Put plainly: Antileukemic activity against L1210 leukemia cells in female B6D2F1/J mice at 208 mg/kg dose(Mean increased life span, calculated as (T/C-1)X100). In kind it is functional, Mus musculus. Put shortly: as §1
Experiment [16] concerns L1210. Put plainly: Antileukemic activity against L1210 leukemia cells in female B6D2F1/J mice at 56 mg/kg dose(Mean increased life span, calculated as (T/C-1)X100). In kind it is functional, Mus musculus. Put shortly:
as §1

Each structure is given as a SMILES string.

On to `Nc1ccn([C@@H]2O[C@H](CO)[C@@H](O)[C@@H]2O[N+](=O)[O-])c(=O)n1`, for which the IC50 turned out to be 1000 µM in experiment [1], 0.6 µM in [2], 0.4 µM in experiment [8] and 6 µM in [12]. The Life span was determined as 13.8 days in [3]; 16.6 days in experiment [4]; 7.4 days in experiment [5]; 10.8 days in experiment [6]; 10.4 days in [14]. The “Mean increased life span” value in [7] is given as 17%; in experiment [9], 118%; in experiment [10] it was 64%; in [11], 71%; in [13] it was 162%.
Regarding `Nc1ccn([C@@H]2O[C@H](CO)[C@@H](O)[C@@H]2O)c(=O)n1` [CYTARABINE], the IC50 in experiment [1] was found to be 100 µM; in experiment [2] it was 0.02 µM; in experiment [8] it was 0.01 µM; in [12], 0.06 µM. In addition, the Life span in [3] turned out to be 16.25 days; in experiment [4] it was 16.6 days; in experiment [5], 12.8 days; in [6] it was 14 days; in [14], 13 days. For the same compound, the “Mean increased life span” value in [15] is 162%; in experiment [7], 102%; in [16], 105%; in experiment [9], 157%; in experiment [11], 128%.

The values are drawn from ChEMBL document CHEMBL1122440, “2'-O-nitro-1-beta-D-arabinofuranosylcytosine. A new derivative of 1-beta-D-arabinofuranosylcytosine that resists enzymatic deamination and has antileukemic activity” (J Med Chem, 1983).
